Series [1] can be described thus: Stability in human plasma assessed as half life at 100 uM by LC-HRMS analysis. The format is ADME, cell-free. Put shortly: (§1)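 Peptides at 100 μM initial concentration in human plasma/PBS (1:2 v/v), incubated at 37 °C for up to 48 h (sampled at 10 min, 30 min, 1, 2, 6, 24, 48 h); intact peptide and fragments analysed by LC-HRMS. Values are means ± SEM from three independent experiments.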

Series [2] addresses Neurotensin receptor type 1 (Homo sapiens, UniProt P30989). Briefly: Displacement of [3H]UR-MK300 from human NSTR1 in HT-29 cells incubated for 2 hrs by liquid scintillation counter. The format is cell-based.
Series [3] can be described thus: Stability in human plasma assessed as percentage intact peptide at 100 uM incubated for 30 mins by LC-HRMS analysis. Type of series: ADME, cell-free. The conditions noted are these: read-out: Stability. Put shortly:
as §1

A short description of series [4]: Stability in human plasma assessed as percentage intact peptide at 100 uM incubated for 2 hrs by LC-HRMS analysis. The format is ADME, cell-free. The conditions noted are these: read-out: Stability. Put shortly:
as §1

A short description of series [5]: Stability in human plasma assessed as percentage intact peptide at 100 uM incubated for 10 mins by LC-HRMS analysis. The format is ADME, cell-free. Particulars: read-out: Stability. The gist of the method: as §1
Series [6] can be described thus: Stability in human plasma assessed as percentage intact peptide at 100 uM incubated for 1 hr by LC-HRMS analysis. The format is ADME, cell-free. Particulars: read-out: Stability. Put shortly: as §1
A short description of series [7]: Stability in human plasma assessed as percentage intact peptide at 100 uM incubated for 24 hrs by LC-HRMS analysis. Type of series: ADME, cell-free. Particulars: read-out: Stability. Put shortly: as §1
Series [8] in a line: Stability in human plasma assessed as percentage intact peptide at 100 uM incubated for 48 hrs by LC-HRMS analysis. The format is ADME, cell-free. The conditions noted are these: read-out: Stability. Put shortly: as §1
Series [9] is described as follows: Stability in human plasma assessed as percentage intact peptide at 100 uM incubated for 6 hrs by LC-HRMS analysis. Type of series: ADME, cell-free. Particulars: read-out: Stability. The gist of the method: as §1

Neurotensin receptor type 1, sequence (P30989 whole entry): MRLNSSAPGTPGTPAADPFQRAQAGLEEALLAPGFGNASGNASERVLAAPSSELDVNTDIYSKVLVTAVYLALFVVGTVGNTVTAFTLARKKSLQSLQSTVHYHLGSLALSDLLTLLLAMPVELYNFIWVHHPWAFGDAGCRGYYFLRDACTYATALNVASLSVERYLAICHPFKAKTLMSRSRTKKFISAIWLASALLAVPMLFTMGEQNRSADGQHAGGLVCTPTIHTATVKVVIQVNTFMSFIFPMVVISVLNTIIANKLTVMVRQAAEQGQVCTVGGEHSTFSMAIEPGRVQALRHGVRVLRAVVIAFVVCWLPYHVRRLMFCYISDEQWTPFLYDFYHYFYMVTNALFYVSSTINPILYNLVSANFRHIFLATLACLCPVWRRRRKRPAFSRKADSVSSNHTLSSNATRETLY

Consider `CC[C@H](C)[C@H](NC(=O)[C@H](Cc1ccc(O)cc1)NC(=O)[C@@H]1CCCN1C(=O)[C@H](CCCNC(=N)N)NC(=O)[C@H](CCCNC(=N)N)NC)C(=O)N[C@@H](CC(C)C)C(=O)O.O=C(O)C(F)(F)F.O=C(O)C(F)(F)F.O=C(O)C(F)(F)F`, for which, in [1], the half-life at 100 µM is less than 5 h. In [2], this compound showed a Ki of 0.223 nM. Besides, the remaining at 0.5 h, 100 µM in series [3] was 88.2%. For the same compound, the remaining at 2 h, 100 µM in [4] was found to be 70.8%. In addition, the remaining at 10 min, 100 µM in series [5] stood at 92.1%. Besides, the remaining at 1 h, 100 µM in series [6] was determined as 79.7%.
In the case of `CC[C@H](C)[C@H](NC(=O)[C@H](Cc1ccc(O)cc1)NC(=O)[C@@H]1CCCN1C(=O)[C@H](CCCNC(=N)N)NC(=O)[C@@H](N)CCCNC(=N)N)C(=O)N(C)[C@@H](CC(C)C)C(=O)O`, the remaining at 0.5 h, 100 µM in [3] was less than 1%. Also, in series [4], the remaining at 2 h, 100 µM was less than 1%. Besides, the remaining at 10 min, 100 µM in series [5] was 39.9%. For the same compound, the remaining at 1 h, 100 µM in series [6] is less than 1%.
Regarding `CCC(=O)N[C@@H](CCCNC(=N)N)C(=O)N[C@@H](CCCNC(=N)N)C(=O)N1CCC[C@H]1C(=O)N[C@@H](Cc1ccc(O)cc1)C(=O)N[C@H](C(=O)N[C@@H](CC(C)C)C(=O)O)[C@@H](C)CC.O=C(O)C(F)(F)F.O=C(O)C(F)(F)F`, in series [1], the half-life at 100 µM was in the range of 1 to 2 h. In addition, in series [3], the remaining at 0.5 h, 100 µM was 84%. Moreover, in series [5], the remaining at 10 min, 100 µM is greater than 99%. Also, in [6], the remaining at 1 h, 100 µM came to 71.8%.
`CC[C@H](C)[C@H](NC(=O)[C@H](Cc1ccc(O)cc1)N(C)C(=O)[C@@H]1CCCN1C(=O)[C@H](CCCNC(=N)N)NC(=O)[C@@H](N)CCCNC(=N)N)C(=O)N[C@@H](CC(C)C)C(=O)O`: in series [3], the remaining at 0.5 h, 100 µM is less than 1%. Besides, in series [4], the remaining at 2 h, 100 µM is less than 1%. The remaining at 10 min, 100 µM in [5] was determined as 22.9%. The remaining at 1 h, 100 µM in [6] was less than 1%.
On to `CC(C)C[C@H](NC(=O)[C@@H](NC(=O)[C@H](Cc1ccc(O)cc1)NC(=O)[C@@H]1CCCN1C(=O)[C@H](CCCNC(=N)N)NC(=O)[C@@H](N)CCCNC(=N)N)C(C)(C)C)C(=O)O.O=C(O)C(F)(F)F.O=C(O)C(F)(F)F.O=C(O)C(F)(F)F`, for which the half-life at 100 µM in [1] is less than 0.0833 h. Also, the remaining at 10 min, 100 µM in series [5] is 10.8%. The remaining at 1 h, 100 µM in series [6] is less than 1%. Also, the remaining at 24 h, 100 µM in [7] is less than 1%. Besides, the remaining at 48 h, 100 µM in series [8] is less than 1%.
On to `CC[C@H](C)[C@@H](C(=O)N[C@@H](CC(C)C)C(=O)O)N(C)C(=O)[C@H](Cc1ccc(O)cc1)NC(=O)[C@@H]1CCCN1C(=O)[C@H](CCCNC(=N)N)NC(=O)[C@@H](N)CCCNC(=N)N`, for which the remaining at 0.5 h, 100 µM in series [3] is less than 1%. For the same compound, the remaining at 2 h, 100 µM in series [4] is less than 1%. For the same compound, the remaining at 10 min, 100 µM in series [5] worked out at 2.6%. In addition, the remaining at 1 h, 100 µM in series [6] is less than 1%.
Take `CC[C@H](C)[C@H](NC(=O)[C@H](Cc1ccc(O)cc1)NC(=O)[C@@H]1CCCN1C(=O)[C@H](CCCNC(=N)N)N(C)C(=O)[C@@H](N)CCCNC(=N)N)C(=O)N[C@@H](CC(C)C)C(=O)O`: in [3], the remaining at 0.5 h, 100 µM is 93.6%. Also, in series [4], the remaining at 2 h, 100 µM is 66.4%. The remaining at 10 min, 100 µM in series [5] is greater than 99%. The remaining at 1 h, 100 µM in series [6] was determined as 83.7%.
With `CC(C)C[C@H](NC(=O)[C@@H](NC(=O)[C@H](Cc1ccc(O)cc1)NC(=O)[C@@H]1CCCN1C(=O)[C@H](CCCNC(=N)N)N(C)C(=O)[C@@H](N)CCCNC(=N)N)C(C)(C)C)C(=O)O.O=C(O)C(F)(F)F.O=C(O)C(F)(F)F.O=C(O)C(F)(F)F`, the half-life at 100 µM in series [1] is greater than 48 h. The compound further had a Ki in series [2] of 1.6 nM. In addition, the remaining at 1 h, 100 µM in series [6] is greater than 99%. In series [9], the remaining at 6 h, 100 µM is greater than 99%. Besides, the remaining at 24 h, 100 µM in series [7] is greater than 99%. The remaining at 48 h, 100 µM in series [8] was greater than 99%.
As to `CCC(=O)N[C@@H](CCCNC(=N)N)C(=O)N[C@@H](CCCNC(=N)N)C(=O)N1CCC[C@H]1C(=O)N[C@@H](Cc1ccc(O)cc1)C(=O)N[C@H](C(=O)N[C@@H](CC(C)C)C(=O)O)C(C)(C)C`, the Ki in series [2] was found to be 18 nM. Further, the remaining at 1 h, 100 µM in [6] was greater than 99%. The remaining at 6 h, 100 µM in [9] is greater than 99%. Further, the remaining at 24 h, 100 µM in series [7] is greater than 99%. The remaining at 48 h, 100 µM in series [8] stood at 92.5%.
With `CC[C@H](C)[C@H](NC(=O)[C@H](Cc1ccc(O)cc1)NC(=O)[C@@H]1CCCN1C(=O)[C@H](CCCNC(=N)N)NC(=O)[C@@H](N)CCCNC(=N)N)C(=O)N[C@@H](CC(C)C)C(=O)O`, in series [1], the half-life at 100 µM is less than 0.0833 h. Moreover, the remaining at 10 min, 100 µM in series [5] worked out at 23.1%. Also, the remaining at 1 h, 100 µM in series [6] is less than 1%. In addition, the remaining at 24 h, 100 µM in series [7] is less than 1%. In addition, the remaining at 48 h, 100 µM in [8] was less than 1%.
With `CN[C@@H](CCCNC(=N)N)C(=O)N[C@@H](CCCNC(=N)N)C(=O)N1CCC[C@H]1C(=O)N[C@@H](Cc1ccc(O)cc1)C(=O)N[C@H](C(=O)N[C@@H](CC(C)C)C(=O)O)C(C)(C)C.O=C(O)C(F)(F)F.O=C(O)C(F)(F)F.O=C(O)C(F)(F)F`, the half-life at 100 µM in series [1] was greater than 48 h. The Ki in series [2] worked out at 0.88 nM. In series [6], the remaining at 1 h, 100 µM was greater than 99%. Also, the remaining at 6 h, 100 µM in [9] was greater than 99%. In [7], the remaining at 24 h, 100 µM was 98.3%. In series [8], the remaining at 48 h, 100 µM was 86.8%.

For the origin of these results see ChEMBL document CHEMBL4304768, “Modifications at Arg and Ile Give Neurotensin(8-13) Derivatives with High Stability and Retained NTS1 Receptor Affinity” (ACS Med Chem Lett, 2019).
